Laboratory results reported in ChEMBL document CHEMBL1137992, “Long hydrocarbon chain keto diols and diacids that favorably alter lipid disorders in vivo” (J Med Chem, 2004).

Test system: Rattus norvegicus
Test: Amount of insulin in obese Zucker rats after 2 weeks of treatment at a dose of 30 mg/kg/day
Assay type: functional
Method in brief: (§1)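 Female obese Zucker rats [Crl:(Zuc)-faBR], 400–500 g, given daily oral gavage in 20% EtOH/80% PEG-200 for up to 14 days. After a 6-h fast, serum was collected pretreatment and at day 7 (orbital bleed) and day 14 (cardiac puncture) and stored at -80 °C. Insulin was measured by ELISA. Values are mean ± SEM.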

| SMILES | Activity [ng/mL] |
| --- | --- |
| CC(C)(CCCCC(=O)CCCCC(C)(C)C(=O)O)C(=O)O | 8.5 |

Test system: Rattus norvegicus
Test: Amount of non-HDL-cholesterol in obese Zucker rats after 1 week of treatment at a dose of 0 mg/kg/day
Assay type: functional
Method in brief: (§2)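 Female Zucker fatty rats [Crl:(Zuc)-faBR], 10–12 weeks old (400–500 g), dosed once daily by oral gavage in 20% EtOH/80% PEG-200 (dose volume 0.25% of body weight). Rats were fasted 6 h and bled before dosing and at day 7 (orbital plexus), and at day 14 (cardiac puncture). Serum cholesterol fractions came from Superose 6 gel-filtration lipoprotein profiles (% peak area × serum total cholesterol). Values are mean ± SEM.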

| SMILES | Activity [mg/dL] |
| --- | --- |
| CC(C)(CCCCC(=O)CCCCC(C)(C)C(=O)O)C(=O)O | 43 |

Test system: Rattus norvegicus
Test: Amount of triglycerides in obese Zucker rats after 2 weeks of treatment at a dose of 3 mg/kg/day
Assay type: functional
Method in brief: (§3)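 Female Zucker fatty rats [Crl:(Zuc)-faBR], 10–12 weeks old (400–500 g), dosed once daily by oral gavage in 20% EtOH/80% PEG-200 for up to 14 days. After a 6-h fast, serum was taken pre-dose, at day 7 (orbital venous plexus, O2/CO2 anaesthesia) and at day 14 (cardiac puncture), stored at −80 °C, and assayed on a Hitachi 912 automatic analyzer. Mean ± SEM.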

| SMILES | Activity [mg/dL] |
| --- | --- |
| CC(C)(CCCCC(=O)CCCCC(C)(C)C(=O)O)C(=O)O | 857 |

Test system: Rattus norvegicus
Test: Amount of nonesterified fatty acids in obese Zucker rats after 1 week of treatment at a dose of 0 mg/kg/day
Assay type: functional
Method in brief: as §3

| SMILES | Activity [mg/dL] |
| --- | --- |
| CC(C)(CCCCC(=O)CCCCC(C)(C)C(=O)O)C(=O)O | 1.5 |

Test system: Rattus norvegicus
Test: Amount of HDL-cholesterol in obese Zucker rats after 1 week of treatment at a dose of 0 mg/kg/day
Assay type: functional
Method in brief: as §2

| SMILES | Activity [mg/dL] |
| --- | --- |
| CC(C)(CCCCC(=O)CCCCC(C)(C)C(=O)O)C(=O)O | 39 |

Test system: Rattus norvegicus
Test: Amount of glucose in obese Zucker rats at pre-treatment at a dose of 10 mg/kg/day
Assay type: functional
Method in brief: (§4)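 Female Zucker fatty rats [Crl:(Zuc)-faBR], 10–12 weeks old (400–500 g), gavaged daily with vehicle (20% EtOH/80% PEG-200, 0.25% of body weight) or compound. After a 6-h fast, blood glucose was read by glucometer from tail-prick blood of unanesthetized rats before dosing and after 1 and 2 weeks. Values are mean ± SEM.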

| SMILES | Activity [mg/dL] |
| --- | --- |
| CC(C)(CCCCC(=O)CCCCC(C)(C)C(=O)O)C(=O)O | 113 |

Test system: Rattus norvegicus
Test: Amount of non-HDL-cholesterol in obese Zucker rats after 1 week of treatment at a dose of 3 mg/kg/day
Assay type: functional
Method in brief: as §2

| SMILES | Activity [mg/dL] |
| --- | --- |
| CC(C)(CCCCC(=O)CCCCC(C)(C)C(=O)O)C(=O)O | 24 |

Test system: Rattus norvegicus
Test: Amount of glucose in obese Zucker rats at pre-treatment at a dose of 3 mg/kg/day
Assay type: functional
Method in brief: as §4

| SMILES | Activity [mg/dL] |
| --- | --- |
| CC(C)(CCCCC(=O)CCCCC(C)(C)C(=O)O)C(=O)O | 108 |

Test system: Rattus norvegicus
Test: Amount of nonesterified fatty acids in obese Zucker rats after 2 weeks of treatment at a dose of 0 mg/kg/day
Assay type: functional
Method in brief: as §3

| SMILES | Activity [mg/dL] |
| --- | --- |
| CC(C)(CCCCC(=O)CCCCC(C)(C)C(=O)O)C(=O)O | 1.4 |

Test system: Rattus norvegicus
Test: Amount of triglycerides in obese Zucker rats after 2 weeks of treatment at a dose of 30 mg/kg/day
Assay type: functional
Method in brief: as §3

| SMILES | Activity [mg/dL] |
| --- | --- |
| CC(C)(CCCCC(=O)CCCCC(C)(C)C(=O)O)C(=O)O | 962 |

Test system: Rattus norvegicus
Test: Amount of insulin in obese Zucker rats at pre-treatment at a dose of 3 mg/kg/day
Assay type: functional
Method in brief: as §1

| SMILES | Activity [ng/mL] |
| --- | --- |
| CC(C)(CCCCC(=O)CCCCC(C)(C)C(=O)O)C(=O)O | 10.4 |

Test system: Rattus norvegicus
Test: Percentage change of HDL cholesterol levels in obese female Zucker rats after 1 week of pre-treatment at a dose of 100 mg/kg/day
Assay type: functional
Method in brief: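 Obese female Zucker fatty rats were gavaged once daily with 30 or 100 mg/kg/day in 20% EtOH/80% PEG-200 for 2 weeks. Sera were collected after a 6 h fast, before dosing, at 1 week (orbital plexus) and at 2 weeks (cardiac puncture). HDL-C was total cholesterol multiplied by HDL area fraction from gel-filtration lipoprotein profiles. Reported as % change from pretreatment ± SEM.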

| SMILES | Change [%] |
| --- | --- |
| CC(C)(CCCCC(=O)CCCCC(C)(C)C(=O)O)C(=O)O | 54 |

Test system: Rattus norvegicus
Test: Amount of HDL-cholesterol in obese Zucker rats after 1 week of treatment at a dose of 10 mg/kg/day
Assay type: functional
Method in brief: as §2

| SMILES | Activity [mg/dL] |
| --- | --- |
| CC(C)(CCCCC(=O)CCCCC(C)(C)C(=O)O)C(=O)O | 47 |

Test system: Rattus norvegicus
Test: Amount of glucose in obese Zucker rats after 1 week of treatment at a dose of 100 mg/kg/day
Assay type: functional
Method in brief: as §4

| SMILES | Activity [mg/dL] |
| --- | --- |
| CC(C)(CCCCC(=O)CCCCC(C)(C)C(=O)O)C(=O)O | 113 |

Test system: Rattus norvegicus
Test: Percent increase in HDL-cholesterol in obese Zucker rats after 2 weeks of treatment at a dose of 30 mg/kg/day
Assay type: functional
Method in brief: (§5)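 Female Zucker fatty rats [Crl:(Zuc)-faBR], 10–12 weeks, 400–500 g, acclimated 7 days on chow. Compound or vehicle (20% EtOH/80% PEG-200) given by daily oral gavage for 2 weeks, 0–100 mg/kg/day. After a 6 h fast, blood was taken before dosing, at 1 wk and at 2 wk. Serum lipids, NEFA and insulin (ELISA) were measured; glucose by glucometer. HDL/non-HDL-C came from Superose 6 gel-filtration profiles. Values are % change from pretreatment, mean ± SEM.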

| SMILES | Activity [%] |
| --- | --- |
| CC(C)(CCCCC(=O)CCCCC(C)(C)C(=O)O)C(=O)O | 47 |

Test system: Rattus norvegicus
Test: Amount of glucose in obese Zucker rats after 1 week of treatment at a dose of 0 mg/kg/day
Assay type: functional
Method in brief: as §4

| SMILES | Activity [mg/dL] |
| --- | --- |
| CC(C)(CCCCC(=O)CCCCC(C)(C)C(=O)O)C(=O)O | 124 |

Test system: Rattus norvegicus
Test: Amount of nonesterified fatty acids in obese Zucker rats at pre-treatment at a dose of 100 mg/kg/day
Assay type: functional
Method in brief: as §3

| SMILES | Activity [mg/dL] |
| --- | --- |
| CC(C)(CCCCC(=O)CCCCC(C)(C)C(=O)O)C(=O)O | 1.2 |

Test system: Rattus norvegicus
Test: Amount of glucose in obese Zucker rats after 1 week of treatment at a dose of 10 mg/kg/day
Assay type: functional
Method in brief: as §4

| SMILES | Activity [mg/dL] |
| --- | --- |
| CC(C)(CCCCC(=O)CCCCC(C)(C)C(=O)O)C(=O)O | 105 |

Test system: Rattus norvegicus
Test: Amount of non-HDL-cholesterol in obese Zucker rats after 1 week of treatment at a dose of 30 mg/kg/day
Assay type: functional
Method in brief: as §2

| SMILES | Activity [mg/dL] |
| --- | --- |
| CC(C)(CCCCC(=O)CCCCC(C)(C)C(=O)O)C(=O)O | 37 |

Test system: Rattus norvegicus
Test: Percent decrease in triglycerides in obese Zucker rats after 2 weeks of treatment at a dose of 100 mg/kg/day
Assay type: functional
Parameters: scale not given: the % may be the effect or the level left
Method in brief: as §5

| SMILES | Activity [%] |
| --- | --- |
| CC(C)(CCCCC(=O)CCCCC(C)(C)C(=O)O)C(=O)O | -54 |

Test system: Rattus norvegicus
Test: Amount of glucose in obese Zucker rats after 2 weeks of treatment at a dose of 100 mg/kg/day
Assay type: functional
Method in brief: as §4

| SMILES | Activity [mg/dL] |
| --- | --- |
| CC(C)(CCCCC(=O)CCCCC(C)(C)C(=O)O)C(=O)O | 122 |

Test system: Rattus norvegicus
Test: Amount of insulin in obese Zucker rats after 1 week of treatment at a dose of 0 mg/kg/day
Assay type: functional
Method in brief: as §1

| SMILES | Activity [ng/mL] |
| --- | --- |
| CC(C)(CCCCC(=O)CCCCC(C)(C)C(=O)O)C(=O)O | 8.4 |

Test system: Rattus norvegicus
Test: Amount of HDL-cholesterol in obese Zucker rats after 1 week of treatment at a dose of 3 mg/kg/day
Assay type: functional
Method in brief: as §2

| SMILES | Activity [mg/dL] |
| --- | --- |
| CC(C)(CCCCC(=O)CCCCC(C)(C)C(=O)O)C(=O)O | 36 |

Test system: Rattus norvegicus
Test: Amount of nonesterified fatty acids in obese Zucker rats at pre-treatment at a dose of 10 mg/kg/day
Assay type: functional
Method in brief: as §3

| SMILES | Activity [mg/dL] |
| --- | --- |
| CC(C)(CCCCC(=O)CCCCC(C)(C)C(=O)O)C(=O)O | 1.6 |

Test system: Rattus norvegicus
Test: Amount of triglycerides in obese Zucker rats at pre-treatment at a dose of 3 mg/kg/day
Assay type: functional
Method in brief: as §3

| SMILES | Activity [mg/dL] |
| --- | --- |
| CC(C)(CCCCC(=O)CCCCC(C)(C)C(=O)O)C(=O)O | 996 |

Test system: Rattus norvegicus
Test: Amount of HDL-cholesterol in obese Zucker rats at pre-treatment at a dose of 10 mg/kg/day
Assay type: functional
Method in brief: as §2

| SMILES | Activity [mg/dL] |
| --- | --- |
| CC(C)(CCCCC(=O)CCCCC(C)(C)C(=O)O)C(=O)O | 37 |

Test system: Rattus norvegicus
Test: Amount of insulin in obese Zucker rats at pre-treatment at a dose of 10 mg/kg/day
Assay type: functional
Method in brief: as §1

| SMILES | Activity [ng/mL] |
| --- | --- |
| CC(C)(CCCCC(=O)CCCCC(C)(C)C(=O)O)C(=O)O | 10.6 |

Test system: Rattus norvegicus
Test: Percentage change of triglycerides in obese female Zucker rats after 1 week of pre-treatment at a dose of 100 mg/kg/day
Assay type: functional
Method in brief: (§6)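 Female Zucker fatty rats [Crl:(Zuc)-faBR], 10–12 weeks old (400–500 g), acclimated 7 days and fed rodent chow. Dosed once daily by oral gavage in 20% EtOH/80% PEG-200 (v/v), at 0.25% of body weight, for 2 weeks. Blood taken after a 6-h fast: orbital plexus before dosing and at day 7, cardiac puncture at day 14. Serum lipoprotein cholesterol measured by Superose 6 gel filtration with on-line cholesterol detection. Values are % change from pretreatment, mean ± SEM.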

| SMILES | Change [%] |
| --- | --- |
| CC(C)(CCCCC(=O)CCCCC(C)(C)C(=O)O)C(=O)O | -75 |

Test system: Rattus norvegicus
Test: Amount of HDL-cholesterol in obese Zucker rats after 2 weeks of treatment at a dose of 100 mg/kg/day
Assay type: functional
Method in brief: as §2

| SMILES | Activity [mg/dL] |
| --- | --- |
| CC(C)(CCCCC(=O)CCCCC(C)(C)C(=O)O)C(=O)O | 68 |

Test system: Rattus norvegicus
Test: Percentage change of non-HDL cholesterol levels in obese female Zucker rats after 2 weeks of pre-treatment at a dose of 100 mg/kg/day
Assay type: functional
Method in brief: as §6

| SMILES | Change [%] |
| --- | --- |
| CC(C)(CCCCC(=O)CCCCC(C)(C)C(=O)O)C(=O)O | -41 |

Test system: Rattus norvegicus
Test: Amount of nonesterified fatty acids in obese Zucker rats at pre-treatment at a dose of 30 mg/kg/day
Assay type: functional
Method in brief: as §3

| SMILES | Activity [mg/dL] |
| --- | --- |
| CC(C)(CCCCC(=O)CCCCC(C)(C)C(=O)O)C(=O)O | 1.4 |
